# SIRT5 inh = sirtuin-5 (human) deacylase inhibition. Q9NXA8. Purified SirT5, succinyl-peptide AMC, trypsin-coupled fluorescence. inhibition, % at 15 µM. hit rate 1.1% among 330,000; in the data active = inhibition above about 15%
# Target sequence (Q9NXA8 whole entry, looked up): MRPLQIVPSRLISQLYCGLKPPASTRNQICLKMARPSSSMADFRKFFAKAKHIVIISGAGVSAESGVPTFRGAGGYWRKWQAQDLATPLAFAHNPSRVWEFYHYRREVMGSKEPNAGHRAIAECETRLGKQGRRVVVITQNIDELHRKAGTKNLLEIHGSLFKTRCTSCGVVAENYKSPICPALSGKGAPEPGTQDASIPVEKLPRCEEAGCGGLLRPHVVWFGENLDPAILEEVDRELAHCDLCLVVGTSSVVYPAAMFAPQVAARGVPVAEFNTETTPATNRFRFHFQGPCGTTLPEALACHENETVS
# rRNA inh HTS = inhibitors of bacterial rRNA selective over humanized ribosomes | E. coli WT GFP vs humanized-ribosome RFP mutants, fluorescence, 24 h; hits give low values; DMSO median 0, no signal -100 | GFP signal change (wild-type ribosome), % (test concentration not listed) | hit rate 1.6% among 350,000;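 active = significant combined selectivity score with lowered wild-type GFP, culture density cut under 30%, mutant RFP and density less affected; inactive = any of these conditions unmet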
# CFTR F508del cor = correctors of CFTR F508del function in bronchial epithelial cells | AID 720511 | CFBE cells, YFP halide quenching; stimulated with forskolin plus potentiator P3; % fluorescence drop versus neutral controls | activity (quench increase), % at 7.58 µM | hit rate 0.36% among 350,000;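 active = mean added fluorescence quench of at least 8% versus neutral control, with both replicates also reaching 8%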;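 note: cells transiently co-express mutant CFTR-F508del with the halide-sensitive YFP; corrector assay measuring rescue of mutant channel to the surface after 24 h compound exposure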
# S100A4 inh HTS = inhibitors of human S100A4 binding to myosin IIA peptide | AID 652163 | inhibition, % at 10.7 µM | S100A4/TAMRA-MyoIIA peptide fluorescence polarization | hit rate 0.14% among 360,000;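 active = mean inhibition of at least 70% across replicates, with every replicate also reaching that level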
# Target sequence (P26447 whole entry, looked up): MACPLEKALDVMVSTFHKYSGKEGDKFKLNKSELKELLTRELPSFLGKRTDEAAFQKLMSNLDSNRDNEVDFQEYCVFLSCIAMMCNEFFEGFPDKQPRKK
#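 Material: human S100A4 monomer with TAMRA-labelled myosin IIA peptide; buffer or medium: HEPES pH 7.2 with CaCl2, KCl, NaCl, DTT, Triton; compound dosing: one concentration per compound; schedule: 5 min incubation before reading; benchmarks: neutral control DMSO, positive control TFP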
# ERAP1 HTS inh = ERAP1 (human) enzyme inhibition; Q9NZ08; inhibition, % at 10.7 µM; recombinant ERAP1, Leu-AMC fluorescence, 60 min; hit rate 0.15% among 340,000;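 active = mean replicate inhibition of at least 30%, or all replicates individually reaching that 30% level; inactive = mean below 30% and not every replicate reaching it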;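 note: 0% = neutral control wells and 100% = L-leucinethiol positive control wells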
# * = called active by the depositor; . = not tested or not shown. Only some compounds are listed: those with a hit (about 3.1% of all), similar ones and a draw of the others.
SMILES,SIRT5 inh,rRNA inh HTS,CFTR F508del cor,S100A4 inh HTS,ERAP1 HTS inh
O=C(N[C@H]1CC[C@H](CCNS(=O)(=O)c2ccccc2)O[C@@H]1CO)c1cnccn1,-1.4,-0.2,4.2,3.9,-1.7
COc1cc2c(cc1OC)C(C)N(C(=O)c1ccc(C)o1)CC2 (stereo not given),22.2*,4.1,2.3,-6.8,2.9
O=C(Nc1ccccc1F)N1C[C@H]2[C@@H](c3ccccc31)[C@H](CO)N2C(=O)C1CCCCC1,3.7,-2.6,-1.3,1.1,-0.1
Cc1ccc(S(=O)(=O)N(C)C[C@H]2OCCCC[C@@H](C)Oc3ccc(NS(=O)(=O)c4ccc(F)cc4)cc3C(=O)N([C@@H](C)CO)C[C@H]2C)cc1,22.2*,-0.7,2.1,2.9,1.3
Cc1ccc(S(=O)(=O)N(C)C[C@H]2OCCCC[C@H](C)Oc3ccc(NS(=O)(=O)c4ccc(F)cc4)cc3C(=O)N([C@H](C)CO)C[C@H]2C)cc1,24.7*,1.3,-1.8,14.8,0.1
O=C(NCc1ccccc1)C(c1ccc(-c2ccccc2)cc1)n1c(=O)c(-c2cc3ccccc3[nH]2)nc2ccccc21 (stereo not given),-6.7,1.6,10.1*,2.0,.
C[C@H](CO)N1C[C@H](C)[C@H](CN(C)Cc2ccc3c(c2)OCO3)Oc2ccc(NC(=O)CCC(F)(F)F)cc2C1=O,9.2,3.0,-2.0,-3.2,2.8
Cn1c(/C=C/c2ccccc2)nc2ccccc21,-9.3,-24.1*,-4.1,14.5,2.0
COc1ccc(CN(C)C[C@H]2OCCCC[C@H](C)Oc3ccc(NC(=O)c4ccccc4)cc3C(=O)N([C@H](C)CO)C[C@@H]2C)cc1,-0.1,-0.1,2.0,-7.3,1.5
COc1ccc(NC(=O)N(C)C[C@H]2Oc3c(NC(=O)Nc4ccc(C(F)(F)F)cc4)cccc3C(=O)N([C@H](C)CO)C[C@H]2C)cc1,.,0.7,0.6,.,.
CCN(CC)CCOC(=O)C(c1ccccc1)c1ccccc1,-5.7,6.0,-2.4,-4.6,-2.7
COc1ccc(NC(=O)Nc2cccc3c2O[C@H](CN(C)S(=O)(=O)c2ccc(Cl)cc2)[C@H](C)CN([C@@H](C)CO)C3=O)cc1,-0.5,-23.0*,-2.4,-0.7,1.2
O=C(N[C@H]1CC[C@@H](CCNC(=O)C2CCC2)O[C@H]1CO)c1ccccn1,7.9,0.9,0.0,14.4,-1.1
COc1ccc(S(=O)(=O)Nc2ccc3c(c2)C(=O)N([C@@H](C)CO)C[C@@H](C)[C@@H](CN(C)Cc2ccc(Oc4ccccc4)cc2)O3)cc1,35.0*,3.7,7.1,3.9,-1.8
CO[C@H]1CN(C)C(=O)c2cc(NC(=O)C3CCC3)ccc2OC[C@H](C)N(C(=O)NC(C)C)C[C@@H]1C,0.6,-4.7,0.1,-0.5,-0.6
O=C(Nc1cc(F)ccc1F)N[C@H]1CC[C@H](CCn2cc(C3CC3)nn2)O[C@H]1CO,-0.6,0.1,-0.6,6.8,-0.1
Nc1nc(-c2ccc(C(=O)O)cc2)cs1,38.3*,14.6,-0.8,3.0,1.9
O=C(c1cc(=O)c2ccccc2o1)N1CCN(c2cccc(Cl)c2)CC1,-1.7,-30.1*,4.1,-5.2,1.2
CCC(CO)Oc1cc(NC(=O)c2ccccc2C)c2ncn(C(C)C)c2c1 (stereo not given),.,-16.2,0.9,-2.3,.
O=C(C[C@H]1CC[C@H]2[C@@H](COC[C@@H](O)CN2Cc2cccc(Cl)c2)O1)N1CCCCC1,18.6*,-6.8,-2.2,2.8,-2.5
Cc1ccc(-c2ccc3c(c2)O[C@@H](CN(C)C(=O)C2CCCCC2)[C@H](C)CN([C@@H](C)CO)S3(=O)=O)cc1,.,-2.5,-2.1,.,.
COc1cc(OC)cc(C(=O)NNC(=O)CCc2ccccc2)c1,-2.3,8.1,-0.5,-2.7,4.4
CC(=O)NC(CC(=O)NNC(=O)C(C)Oc1ccccc1F)c1ccccc1 (stereo not given),-5.4,13.3,1.2,-17.6,4.1
COc1ccc(CN(C)C[C@H]2Oc3ccc(NS(=O)(=O)c4ccc(Cl)cc4)cc3CC(=O)N([C@H](C)CO)C[C@H]2C)cc1,7.0,-55.6,0.0,15.2,-0.7
CCN(CC(=O)Nc1ccccc1-c1ccccc1)Cc1nc2ccccc2c(=O)[nH]1,-2.6,-24.9*,5.1,-1.6,1.1
Cc1ccc(Nc2cnn(C34CC5CC(CC(CC(=O)O)(C5)C3)C4)c(=O)c2Cl)c(Cl)c1,2.4,-23.4,-0.2,-0.9,6.9
COC(=O)Nc1cc(C(=O)c2ccc(Cl)cc2Cl)c[nH]1,-1.1,-46.5*,2.9,-5.3,-2.4
O=C(C[C@H]1C[C@H]2c3cc(NC(=O)c4ccc5c(c4)OCO5)ccc3O[C@H]2[C@H](CO)O1)NCc1ccc(Cl)cc1,-0.1,-5.2,0.8,0.9,-5.3
O=C(O)CCNc1nc(C(F)(F)F)nc2ccccc12,48.4*,-0.6,-1.6,0.8,-4.0

# Assay outcomes: PubChem BioAssay, Broad Institute
